The nature of test [1]: inhibitors of TNFa-induced NFkB p65 translocation, primary screen, imaging, HUVEC, MLSMR starter and 10KST1 sets (AID 438;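 active = inhibition above 20% together with a positive visual image hit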;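 note: compound added about 3h40 before a 20 min TNFalpha stimulation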;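 for inhibition: signal is the nuclear over cytoplasmic p65 intensity ratio per well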). The following applies: HUVEC TNFa-induced p65 nuclear translocation; cell count: measured here: nuclei count (cytotoxicity indicator), at 2.08 µM; inhibition: at 2 µM, stronger effect = higher value, 0% TNFa-plus-vehicle, 100% no-TNFa wells.
Test [2] is described as follows: inhibitors of E-selectin induction by TNFa, primary screen, imaging, HUVEC, immunofluorescence, MLSMR starter and 10KST1 sets (AID 487;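 active = visually confirmed hit in the image check and inhibition above 20%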;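 for inhibition: signal is fraction of cell area covered by stained E-selectin grains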;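 for nuclei count: 100% = median nuclei count of all wells on the same plate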). The following applies: HUVEC TNFalpha-induced E-selectin immunofluorescence imaging, at 2 µM; inhibition: stronger effect = higher value; nuclei count: measured here: cell number, toxicity.
The nature of test [3]: DUSP6 inhibitors restoring Erk phosphorylation by chemical complementation, primary imaging in DUSP6-transfected HeLa (AID 609;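 active = compounds giving at least 50% inhibition in the cell-based MKP-3 phosphatase rescue imaging test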;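 for inhibition: phospho-Erk level distribution per well compared with pooled transfected vehicle control wells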). The following applies: HeLa MKP-3 transfected, phospho-Erk imaging KS statistic, at 10 µM, cells stimulated with TPA for 15 min.
Test [4] addresses Dual specificity protein phosphatase 6 (Homo sapiens) (UniProt Q16828). The description is as above. The following applies: HeLa MKP-3 transfected, phospho-Erk imaging KS statistic; at 10 µM; stronger effect = higher value; cells stimulated with TPA for 15 min.
For test [5], the target named is Voltage-gated potassium channel subunit beta-2 (Rattus norvegicus) (UniProt P62483). Briefly: KvBeta enzyme negative modulators, primary screen, biochemical, NADPH fluorescence (AID 622;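 active = fluorescence slope higher than the sample average by over 3 SD, cut at about -0.22 in these data, passing the limit was not always enough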;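 note: slope of raw intensity against log time taken from 70 to 1610 s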). The following applies: recombinant KvBeta, 4-cyanobenzaldehyde reduction, at 10 µM, stronger effect = higher value.
Voltage-gated potassium channel subunit beta-2 (Rattus norvegicus), sequence (P62483 whole entry, looked up): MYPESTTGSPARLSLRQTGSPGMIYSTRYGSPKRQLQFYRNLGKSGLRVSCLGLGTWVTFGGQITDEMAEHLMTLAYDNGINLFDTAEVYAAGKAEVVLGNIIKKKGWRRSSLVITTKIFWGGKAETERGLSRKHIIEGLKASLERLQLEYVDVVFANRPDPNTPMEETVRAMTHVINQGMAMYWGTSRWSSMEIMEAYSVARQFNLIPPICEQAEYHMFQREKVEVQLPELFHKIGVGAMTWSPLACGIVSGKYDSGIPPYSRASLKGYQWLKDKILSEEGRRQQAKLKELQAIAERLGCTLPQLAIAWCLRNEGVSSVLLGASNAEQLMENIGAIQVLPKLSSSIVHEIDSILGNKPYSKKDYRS
The target is the same in test [6]. Briefly: KvBeta positive modulators, primary screen, biochemical, NADPH fluorescence (AID 623;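 active = NADPH fluorescence slope more negative than the mean of all samples by about 3 SD, 99.7% confidence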;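 note: fluorescence intensity change per second fitted from 20 to 320 s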). The following applies: Recombinant KvBeta, NADPH fluorescence decrease slope, 10 min; at 10 µM; stronger effect = lower value.
In test [7] the target is Muscarinic acetylcholine receptor M4 (Homo sapiens) (UniProt P08173). Briefly: compounds altering M4/GIRK thallium flux, either direction, primary screen, M4 allosteric agonist project, cell-based, HEK293 M4/GIRK, BTC-AM (AID 625;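 active = fluorescence slope after compound addition differing from the mean of all tested samples at 99.7% confidence, mostly higher but some lower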;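 note: thallium influx through GIRK channels coupled to M4 in HEK293 cells with BTC-AM dye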). The following applies: at 10 µM, actives lie on both sides. Summed up: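 System: HEK293 cells with M4 receptor and GIRK channels | Incubation: Cells overnight at 37 °C, BTC-AM loading 1 h, reads 2 min total | Technique: Kinetic BTC-AM fluorescence sampled at 1 Hz, 10 s pre-addition baseline | Measure: Post-addition slope, 15–24 s, of baseline-normalized fluorescence | Control set: Carbachol positive, DMSO negative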
Muscarinic acetylcholine receptor M4 (Homo sapiens), sequence (P08173 whole entry, looked up): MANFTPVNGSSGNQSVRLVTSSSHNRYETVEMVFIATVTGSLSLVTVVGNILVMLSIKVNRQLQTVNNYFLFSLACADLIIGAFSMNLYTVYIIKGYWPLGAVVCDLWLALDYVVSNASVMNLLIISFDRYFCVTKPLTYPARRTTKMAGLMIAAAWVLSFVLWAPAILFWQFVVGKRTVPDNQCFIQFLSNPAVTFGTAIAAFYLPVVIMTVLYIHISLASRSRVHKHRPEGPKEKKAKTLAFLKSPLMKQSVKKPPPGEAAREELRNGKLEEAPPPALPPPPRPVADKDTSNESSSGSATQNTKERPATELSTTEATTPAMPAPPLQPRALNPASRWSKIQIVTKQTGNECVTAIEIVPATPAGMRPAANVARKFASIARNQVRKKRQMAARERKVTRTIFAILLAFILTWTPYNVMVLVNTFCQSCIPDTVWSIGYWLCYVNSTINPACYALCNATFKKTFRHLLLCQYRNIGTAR

The nature of test [8]: inhibitors of larval lipid processing in zebrafish, primary screen, whole organism, PED6 fluorescence, gall bladder and intestine (AID 686;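 active = a full or partial loss of lipid-probe fluorescence in the fish gall bladder, intestine or both, judged by eye; inactive = no fluorescence loss, or compound toxic to the fish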;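 note: larvae 5 to 7 days old with five fish per well; signal comes from phospholipase A2 cleavage of quenched PED6 carried via bile; overnight exposure to compound and PED6 before scoring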). The following applies: Zebrafish larvae PED6 lipid processing, fluorescence scoring; screened at 20 µM (by protocol). Summed up:
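Test system – live zebrafish larvae aged 5-7 days, whole organism · Buffer or medium – E3 fish medium · Reagent – quenched phospholipase substrate PED6, 100 nM final, ingested by larvae · Doses – 20 µM single dose · Incubation – overnight compound and PED6 incubation · Technique – visual fluorescence microscopy scoring of gall bladder, gut · Read-out basis – visual per-well fluorescence inhibition score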

The nature of test [9]: inhibitors of Chlamydomonas gravitaxis, primary screen, whole organism, Chlamydomonas reinhardtii, WT vs cilia-less mutant, absorbance, 96-well (AID 463189).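 Note: 0% = wild type cc124 cells in DMSO and 100% = ciliumless bld1 mutant cells.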 The following applies: OD600 absorbance, 2 days, at 10 µM, stronger effect = higher value.
Setting [10] is: measured here: cell density z-score.
The mark [11] stands for this setting: measured here: nuclear c-Myc green intensity z-score.
Where [12] appears, read: measured here: nuclear pErk red intensity z-score, stronger effect = higher value.

Active and inactive are the calls of the source.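 Rule for the calls, unless noted: active = inhibition at or above 50% relative to wild type and mutant plate controls; inactive = inhibition below 50%.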

Dual specificity protein phosphatase 6 (Homo sapiens), sequence (Q16828 whole entry, looked up): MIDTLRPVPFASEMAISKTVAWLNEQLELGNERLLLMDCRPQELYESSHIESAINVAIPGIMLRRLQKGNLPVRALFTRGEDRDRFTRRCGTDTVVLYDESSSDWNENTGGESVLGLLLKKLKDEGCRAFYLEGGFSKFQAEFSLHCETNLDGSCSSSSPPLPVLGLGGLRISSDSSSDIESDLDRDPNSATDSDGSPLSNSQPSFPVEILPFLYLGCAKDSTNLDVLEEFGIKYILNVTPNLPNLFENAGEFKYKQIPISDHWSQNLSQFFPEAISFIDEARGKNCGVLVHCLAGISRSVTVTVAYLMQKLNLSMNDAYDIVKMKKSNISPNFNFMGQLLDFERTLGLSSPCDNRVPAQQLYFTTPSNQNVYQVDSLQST

For orientation: inhibition means the relative decrease from the control value, in per cent. Turning to `COc1cccc(NC(=O)C2CC(=O)n3cnnc3S2)c1` (centres undefined), the cell count in test [1] was found to be 518. Moreover, the inhibition in [1] is -3.8% (inactive); in test [2], 12.1% (inactive); in [4] it was 35.7% (inactive); in [9], 40.5% (inactive). This compound also had a nuclei count in [2] of 177%. Also, the figures for the z-score in test [3] (setting [10]), in test [3] (setting [11]) and in [3] (setting [12]) were 0.777, -1.1 and -0.46, respectively. For the same compound, the fluorescence slope is -0.339 (inactive) in [5] and 0.00822 (inactive) in [7]. The NADPH fluorescence slope in test [6] was -2.8e-05 (inactive). The compound was called inactive in test [8].
As to `CCC(=NC(CC)CO)C1=C(O)CC(C)(C)CC1=O` (centres undefined), in test [1], the cell count stood at 686. Moreover, the inhibition in test [1] is -11.6% (inactive); in [2], -103% (inactive); in test [4], -13.3% (inactive); in [9], -0.04% (inactive). Moreover, the nuclei count in [2] was found to be 171%. The figures for the z-score in test [3] (setting [10]), in test [3] (setting [11]) and in [3] (setting [12]) were 0.537, -0.145 and 1.26, respectively. In addition, the results for the fluorescence slope in test [5] and in test [7] were -0.519 (inactive) and 0.00583 (inactive), respectively. In addition, in test [6], the NADPH fluorescence slope is -8.5e-05 (inactive). In addition, the compound was classed as inactive in [8].
As to `CCc1[nH]c(=O)c(C#N)c2c1CSC(C)(C)C2`, the cell count in [1] was 678. Further, the inhibition in [1] was -9.4% (inactive); in [2], -211% (inactive); in test [4], -6.06% (inactive); in test [9], 11.4% (inactive). In test [2], this compound had a nuclei count of 166%. The figures for the z-score in [3] (setting [10]), in test [3] (setting [11]) and in test [3] (setting [12]) were 0.402, 0.0532 and -0.896, respectively. The values for the fluorescence slope in test [5] and in test [7] were -0.471 (inactive) and 0.00604 (inactive), respectively. In addition, the NADPH fluorescence slope in test [6] was -6.8e-05 (inactive). Besides, the compound was called inactive in test [8].
Turning to `COC(=O)C(NC(=O)c1ccco1)(Nc1nc(C)cs1)C(F)(F)F` (centres undefined), the cell count in test [1] came to 365. Besides, the inhibition was -1.1% (inactive) in [1], -89.2% (inactive) in test [2], -6.59% (inactive) in test [4] and 14.1% (inactive) in [9]. In test [2], the nuclei count came out at 178%. The z-score was -0.487 in test [3] (setting [10]), 0.248 in test [3] (setting [11]) and 1.38 in [3] (setting [12]). The fluorescence slope was -0.459 (inactive) in test [5] and 0.00502 (inactive) in [7]. The NADPH fluorescence slope in test [6] is -9.6e-05 (inactive). For the same compound, in test [8], the compound was classed as inactive.
Consider `C=CCNc1nc(N2CCCCC2)c(C#N)c2c1CN(Cc1ccccc1)CC2`, for which the cell count in test [1] turned out to be 504. Also, the inhibition is -15.8% (inactive) in test [1], -82.3% (inactive) in test [2], -9.53% (inactive) in test [4] and 0.584% (inactive) in [9]. For the same compound, the nuclei count in test [2] was determined as 127%. Further, the z-score in [3] (setting [10]) is 0.348; in test [3] (setting [11]) it was -0.299; in [3] (setting [12]), -0.89. Further, the fluorescence slope was -0.473 (inactive) in test [5] and 0.00373 (inactive) in test [7]. Further, the NADPH fluorescence slope in test [6] was -5.4e-05 (inactive). Further, the call in [8] was inactive.
Consider `O=c1c2sc3nc(N4CCOCC4)c4c(c3c2ncn1Cc1ccco1)CCCC4`, for which, in test [1], the cell count was 502. In addition, the inhibition in test [1] was 2.3% (inactive); in test [2], -62.8% (inactive); in test [4] it was 21.8% (inactive); in [9] it was 30% (inactive). The same compound displayed a nuclei count in test [2] of 143%. Moreover, the figures for the z-score in test [3] (setting [10]), in test [3] (setting [11]) and in test [3] (setting [12]) were -0.769, -0.213 and 0.589, respectively. The fluorescence slope was -0.369 (inactive) in test [5] and 0.00575 (inactive) in [7]. Moreover, in test [6], the NADPH fluorescence slope was -1.9e-05 (inactive). In addition, the compound was called inactive in test [8].
For `CCN(CC)CCCN1C(=O)C(=O)/C(=C(/O)c2ccc3c(c2)CC(C)O3)C1c1ccncc1` (centres undefined), the cell count in test [1] worked out at 613. In addition, the inhibition is -2.6% (inactive) in test [1], -3.9% (inactive) in test [2], 19.4% (inactive) in test [4] and 17% (inactive) in test [9]. The nuclei count in test [2] turned out to be 154%. For the same compound, the values for the z-score in [3] (setting [10]), in test [3] (setting [11]) and in [3] (setting [12]) were 1.2, -0.776 and -1.04, respectively. Also, the fluorescence slope in test [5] is -0.478 (inactive); in test [7], 0.00593 (inactive). Besides, the NADPH fluorescence slope in test [6] was -4.1e-05 (inactive). Besides, in [8], the compound was classed as inactive.
For the compound `O=C1C(=O)N(Cc2cccnc2)C(c2ccccn2)/C1=C(/O)c1ccccc1` (centres undefined), the cell count in [1] stood at 620. For the same compound, the inhibition is -5.9% (inactive) in test [1], -74.4% (inactive) in [2], -8.95% (inactive) in test [4] and 6.67% (inactive) in test [9]. The nuclei count in test [2] came out at 158%. Moreover, the values for the z-score in test [3] (setting [10]), in test [3] (setting [11]) and in test [3] (setting [12]) were -0.531, 0.731 and -0.436, respectively. The results for the fluorescence slope in test [5] and in test [7] were -0.503 (inactive) and 0.00562 (inactive), respectively. Further, in test [6], the NADPH fluorescence slope is -6.6e-05 (inactive). Also, the compound was called inactive in test [8].
Turning to `CC1(C)Cc2c(C#N)c(N3CCN(C(=O)c4ccco4)CC3)nc(Cc3ccccc3)c2CO1`, in test [1], the cell count came out at 541. The inhibition is -6.6% (inactive) in test [1], 2.1% (inactive) in test [2], 12.8% (inactive) in [4] and 16.1% (inactive) in test [9]. In addition, in test [2], the nuclei count came out at 97.1%. The z-score was 1.26 in [3] (setting [10]), -0.345 in [3] (setting [11]) and -0.81 in [3] (setting [12]). Also, the figures for the fluorescence slope in test [5] and in [7] were -0.499 (inactive) and 0.00414 (inactive), respectively. Further, the NADPH fluorescence slope in test [6] was 4.3e-05 (inactive). Also, in test [8], the result was inactive.
`CC(O)CNc1nc2c(c(=O)n(C)c(=O)n2C)n1Cc1cccc(C(F)(F)F)c1` (centres undefined): the cell count in [1] came to 679. Also, the inhibition in test [1] is -9.1% (inactive); in test [2], -182% (inactive); in test [4], 11.9% (inactive); in [9] it was 4.09% (inactive). In test [2], this compound gave a nuclei count of 176%. Besides, the z-score in test [3] (setting [10]) was 0.999; in [3] (setting [11]) it was -1.51; in test [3] (setting [12]), -1.36. In addition, the fluorescence slope was -0.511 (inactive) in test [5] and 0.00932 (inactive) in test [7]. For the same compound, in [6], the NADPH fluorescence slope is -5e-05 (inactive). The compound was called inactive in [8].
For the compound `CC(C)c1nc(NCCN2CCOCC2)c(C#N)c2c1COC(C)(C)C2`, the cell count in test [1] stood at 401. Further, the inhibition in [1] is -10.6% (inactive); in test [2] it was -276% (inactive); in test [4] it was -0.584% (inactive); in [9] it was 71.3% (active). For the same compound, the nuclei count in [2] was determined as 186%. The z-score in test [3] (setting [10]) is -0.66; in [3] (setting [11]) it was -0.209; in test [3] (setting [12]), 1.4. Also, the values for the fluorescence slope in test [5] and in test [7] were -0.473 (inactive) and 0.00407 (inactive), respectively. Besides, the NADPH fluorescence slope in test [6] is -0.000118 (inactive). In addition, the outcome in test [8] was inactive.
In the case of `CNc1oc(-c2cccs2)nc1C#N`, in test [1], the cell count was determined as 683. In addition, the inhibition was -0.7% (inactive) in [1], -2.1% (inactive) in test [2], 1.63% (inactive) in test [4] and 7.4% (inactive) in test [9]. Also, in test [2], the nuclei count came out at 144%. In addition, the z-score in test [3] (setting [10]) turned out to be 0.965; in test [3] (setting [11]), 0.294; in test [3] (setting [12]), 0.102. The results for the fluorescence slope in test [5] and in test [7] were -0.0289 (inactive) and 0.00668 (inactive), respectively. Besides, in [6], the NADPH fluorescence slope was -2.3e-05 (inactive). Also, in test [8], the call was inactive.
For `CC(C)=CCC(C)(C)CNC(=O)NC1CCCCC1`, in [1], the cell count turned out to be 577. Moreover, the inhibition in [1] is -4.2% (inactive); in test [2], -143% (inactive); in test [4], -0.584% (inactive); in test [9] it was 19.5% (inactive). Also, the nuclei count in test [2] is 147%. Moreover, the z-score in [3] (setting [10]) was -0.346; in test [3] (setting [11]), -0.203; in test [3] (setting [12]), -0.256. Also, the fluorescence slope in [5] was -0.459 (inactive); in test [7], 0.00622 (inactive). For the same compound, in test [6], the NADPH fluorescence slope is -0.000111 (inactive). Further, in test [8], the result was inactive.

The record behind these values is PubChem BioAssay.
